We go through 18 compounds from ChEMBL document CHEMBL3525975, “Acetylenic linkers in lead compounds: a study of the stability of the propargyl-linked antifolates” (Drug Metab Dispos, 2012).

In brackets after ≈: the same amount, converted by molar mass. A value given as a limit tells only on which side of the number the result lay.

Data set [1] can be described thus: Kinetic solubility of the compound. As to conditions: read-out: Kinetic_solubility. It counts as physicochemical. The essentials:
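20 or 40 mM DMSO stocks diluted into filtered water with or without 200 μg/ml methylcellulose. Centrifuged, held 30 min at room temperature, then reversed-phase HPLC (50% ACN / 50 mM potassium phosphate pH 7.0, isocratic). Solubility taken as the highest concentration where absorbance stays linear with log concentration.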

Data set [2] addresses Dihydrofolate reductase (Staphylococcus aureus, UniProt P0A017). The data set can be described thus: Inhibition of Staphylococcus aureus DHFR assessed as reduction in rate of NADPH consumption. The procedure, abridged:
(§1)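 DHFR activity followed as NADPH consumption at 340 nm over 5 min. Pure enzyme at limiting concentration, 100 μM NADPH, 1 mM dihydrofolate. Buffer: 50 mM KCl, 10 mM 2-mercaptoethanol, 0.5 mM EDTA, 1 mg/ml BSA. Run in triplicate.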

A short description of data set [3]: Drug metabolism in mouse liver microsomes assessed as demethylation at 5 ug/ml after 1 hr at 37 degC by reverse phase HPLC method. It counts as ADME.
Data set [4] in a line: Drug metabolism in mouse liver microsomes assessed as 4-(3-(4-(2,4-diamino-6-methylpyrimidin-5-yl)but-3-yn-2-yl)-5-methoxyphenyl)pyridine 1-oxide at 10 ug/ml by LC-MS/MS method. Format: ADME. The procedure, abridged:
(§2)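 Compound at 10 μg/ml incubated 2 h with mouse liver microsomes (0.5 mg/ml protein, 37°C) in 0.1 M potassium phosphate pH 7.4 with 200 μg/ml HPMC and an NADPH-regenerating system. Controls were DMSO alone and reactions quenched with ACN immediately after adding microsomes. Reactions were stopped with equal volume ice-cold ACN, centrifuged, solid-phase purified and analysed by LC-MS/MS. Metabolite share = metabolite AUC / total metabolite AUC in the same injection.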
On the technique in general: Liver microsomes are vesicles of endoplasmic reticulum, rich in cytochrome P450 enzymes.

The nature of data set [5]: Half life in mouse liver microsomes at 5 ug/ml at 37 degC by reverse phase HPLC method. It counts as ADME. The essentials:
(§3)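 Mouse liver microsomes (0.5 mg/ml) in 0.1 M potassium phosphate pH 7.4 with 200 μg/ml HPMC, 37°C. NADPH-regenerating system: 1.3 mM NADP+, 3.3 mM glucose 6-phosphate, 0.5 U/ml G6P dehydrogenase, 3.3 mM MgCl2. Final compound concentration 5 μg/ml; start by adding microsomes. Controls: DMSO, and compound without microsomes. Quench with ice-cold ACN, solid-phase cleanup, reversed-phase HPLC. Result is percent parent remaining vs pre-incubation. Half-life from the single time point, assuming first-order kinetics.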

The nature of data set [6]: Stability in mouse liver microsomes assessed as parent compound remaining at 5 ug/ml after 1 hr at 37 degC by reverse phase HPLC method. Format: ADME. Conditions: read-out: Stability. The procedure, abridged:
as §3

A short description of data set [7]: Stability in water at 5 ug/ml after 24 hrs at 37 degC by reverse phase HPLC method. It counts as physicochemical. As to conditions: buffer. The procedure, abridged: (§4)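 Compounds incubated 24 h at 37°C in the stated fluid containing 200 μg/ml HPMC. Samples taken before and after incubation, quenched with equal volume ice-cold ACN, centrifuged and the supernatant run on reversed-phase HPLC. Stability = AUC after / AUC before incubation.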

The nature of data set [8]: Drug metabolism in mouse liver microsomes assessed as 3-(4-(2,4-diamino-6-methylpyrimidin-5-yl)but-3-yn-2-yl)-5-(pyridin-4-yl)phenol formation at 10 ug/ml by LC-MS/MS method. Format: ADME. The essentials: as §2
The nature of data set [9]: Stability in pH 7.4 simulated intestinal fluid at 5 ug/ml after 24 hrs at 37 degC by reverse phase HPLC method. It counts as ADME. Conditions: simulated gi fluid, pH 7.4, 24 h. The procedure, abridged:
as §4

Data set [10] is described as follows: Stability in pH 1.2 simulated gastric fluid at 5 ug/ml after 24 hrs at 37 degC by reverse phase HPLC method. It counts as ADME. Conditions: simulated gi fluid, pH 1.2, 24 h. The procedure, abridged: as §4
Data set [11] in a line: Drug metabolism in mouse liver microsomes assessed as 4-(3-(4-(2,4-diamino-6-ethylpyrimidin-5-yl)but-3-yn-2-yl)-5-methoxyphenyl)pyridine 1-oxide formation at 10 ug/ml by LC-MS/MS method. It counts as ADME. The essentials: as §2
Data set [12] is described as follows: Drug metabolism in mouse liver microsomes assessed as 3-(4-(2,4-diamino-6-ethylpyrimidin-5-yl)but-3-yn-2-yl)-5-(pyridin-4-yl)phenol formation at 10 ug/ml by LC-MS/MS method. It counts as ADME. The procedure, abridged:
as §2

Data set [13] can be described thus: Drug metabolism in mouse liver microsomes assessed as 2-(3-(2,4-diamino-6-ethylpyrimidin-5-yl)prop-2-ynyl)-4-(pyridin-4-yl)phenol formation at 10 ug/ml by LC-MS/MS method. It counts as ADME. The procedure, abridged:
as §2

Data set [14] can be described thus: Drug metabolism in mouse liver microsomes assessed as 4-(3-(3-(2,4-diamino-6-ethylpyrimidin-5-yl)prop-2-ynyl)-4-methoxyphenyl)pyridine 1-oxide formation at 10 ug/ml by LC-MS/MS method. Format: ADME. The procedure, abridged:
as §2

The test system of data set [15] is Liver. Kind of data set: Drug level in mouse liver microsomes treated with 10 ug/ml 5-(3-(3-methoxy-5-(pyridin-4-yl)phenyl)but-1-ynyl)-6-methylpyrimidine-2,4-diamine by LC-MS/MS method. It counts as ADME. The procedure, abridged:
as §2

The subject of data set [16] is Liver. The data set can be described thus: Drug level in mouse liver microsomes treated with 10 ug/ml 6-ethyl-5-(3-(3-methoxy-5-(pyridin-4-yl)phenyl)prop-1-ynyl)pyrimidine-2,4-diamine by LC-MS/MS method. Format: ADME. The essentials: as §2
Data set [17] deals with Liver. Kind of data set: Drug level in mouse liver microsomes treated with 10 ug/ml 6-ethyl-5-(3-(3-methoxy-5-(pyridin-4-yl)phenyl)but-1-ynyl)pyrimidine-2,4-diamine by LC-MS/MS method. It counts as ADME. The procedure, abridged:
as §2

In data set [18] the test system is Liver. Kind of data set: Drug level in mouse liver microsomes treated with 10 ug/ml 6-ethyl-5-(3-(2-methoxy-5-(pyridin-4-yl)phenyl)prop-1-ynyl)pyrimidine-2,4-diamine by LC-MS/MS method. Format: ADME. The procedure, abridged: as §2
Data set [19] is described as follows: Drug metabolism in mouse liver microsomes assessed as 2-(4-(2,4-diamino-6-ethylpyrimidin-5-yl)but-3-yn-2-yl)-4-(pyridin-4-yl)phenol formation at 10 ug/ml by LC-MS/MS method. It counts as ADME. The essentials:
as §2

Data set [20] is described as follows: Drug metabolism in mouse liver microsomes assessed as 4-(3-(4-(2,4-diamino-6-ethylpyrimidin-5-yl)but-3-yn-2-yl)-4-methoxyphenyl)pyridine 1-oxide formation at 10 ug/ml by LC-MS/MS method. It counts as ADME. The essentials: as §2
For data set [21], the system named is Liver. Kind of data set: Drug level in mouse liver microsomes treated with 10 ug/ml 6-ethyl-5-(3-(2-methoxy-5-(pyridin-4-yl)phenyl)but-1-ynyl)pyrimidine-2,4-diamine by LC-MS/MS method. Format: ADME. The procedure, abridged: as §2
The subject of data set [22] is Staphylococcus aureus. The data set can be described thus: Antimicrobial activity against Staphylococcus aureus. Format: functional.
Data set [23] in a line: Inhibition of Candida glabrata DHFR. Set-up: species or system Nakaseomyces glabratus. The procedure, abridged: as §1

Chain of Dihydrofolate reductase (P0A017 whole entry): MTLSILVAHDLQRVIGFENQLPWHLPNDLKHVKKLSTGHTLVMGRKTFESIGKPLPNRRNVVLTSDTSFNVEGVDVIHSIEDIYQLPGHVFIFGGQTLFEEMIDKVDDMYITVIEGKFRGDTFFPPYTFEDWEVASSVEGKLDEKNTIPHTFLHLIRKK

As for `COc1cc(C(C)C#Cc2c(C)nc(N)nc2N)cc(N2CCOCC2)c1` (configuration not stated), the solubility kinetic in data set [1] is above 80 µg/mL.

Turning to `CCc1nc(N)nc(N)c1C#CC(C)c1cc(OC)cc(N2CCOCC2)c1` (configuration not stated), the IC50 in data set [2] amounted to 26 nM. Besides, in data set [1], the solubility kinetic was above 80 µg/mL.

Take `COc1cc(-c2ccncc2)cc(C(C)C#Cc2c(C)nc(N)nc2N)c1` (configuration not stated): the Drug metabolism in [3] is on record as 15.9%; in [4], “metabolite_detected”; in [8] it was “metabolite_detected”. The half-life at 5 ug/ml in data set [5] was 38 min. Also, the remaining at 1 h, 5 ug/ml in [6] was determined as 33.7%. Moreover, the Stability result in data set [7], in data set [9] and in data set [10] was “Stable” each time.

Consider `CCc1nc(N)nc(N)c1C#CC(C)c1cc(OC)cc(-c2ccncc2)c1` (configuration not stated), for which the Drug metabolism in data set [3] is recorded as 28%; in data set [11], “metabolite_detected”; in [12] it was “metabolite_detected”. This compound also showed a half-life at 5 ug/ml in data set [5] of 34 min. Further, the remaining at 1 h, 5 ug/ml in [6] came out at 29.2%. The Stability entry in [7], in data set [9] and in [10] was “Stable” throughout.

For the compound `CCc1nc(N)nc(N)c1C#CCc1cc(OC)cc(-c2ccncc2)c1`, in [3], the Drug metabolism is given as 6.3%. In addition, the half-life at 5 ug/ml in data set [5] is below 10 min. For the same compound, the remaining at 1 h, 5 ug/ml in data set [6] was 0%. The Stability entry in data set [7], in data set [9] and in data set [10] was “Stable” throughout.

In the case of `CCc1nc(N)nc(N)c1C#CCc1cc(-c2ccncc2)ccc1OC`, the values for the Drug metabolism result in data set [13], in [3] and in [14] were “metabolite_detected”, 19.7% and “metabolite_detected”, respectively. Moreover, the half-life at 5 ug/ml in data set [5] came out at 31 min. The remaining at 1 h, 5 ug/ml in data set [6] came out at 26.5%. The Stability entry in [7], in [9] and in data set [10] was “Stable” in each case.

On to `Cc1nc(N)nc(N)c1C#CC(C)c1cc(O)cc(-c2ccncc2)c1` (configuration not stated), for which the Drug metabolism entry in data set [15] is on record as “metabolite_detected”.

Regarding `CCc1nc(N)nc(N)c1C#CCc1cc(OC)cc(-c2cc[n+]([O-])cc2)c1`, the Drug metabolism result in data set [16] was “metabolite_detected”.

As to `CCc1nc(N)nc(N)c1C#CCc1cc(O)cc(-c2ccncc2)c1`, the Drug metabolism result in data set [16] is “metabolite_detected”.

Take `CCc1nc(N)nc(N)c1C#CC(C)c1cc(OC)cc(-c2cc[n+]([O-])cc2)c1` (configuration not stated): the Drug metabolism entry in [17] is recorded as “metabolite_detected”.

Consider `CCc1nc(N)nc(N)c1C#CCc1cc(-c2ccncc2)ccc1O`, for which the Drug metabolism entry in [18] is “metabolite_detected”.

Take `CCc1nc(N)nc(N)c1C#CC(C)c1cc(O)cc(-c2ccncc2)c1` (configuration not stated): the Drug metabolism entry in [17] is listed as “metabolite_detected”.

For `CCc1nc(N)nc(N)c1C#CC(C)c1cc(-c2ccncc2)ccc1OC` (configuration not stated), the half-life at 5 ug/ml in data set [5] amounted to 65 min. Further, the Drug metabolism result in [19] and in data set [20] was “metabolite_detected” each time.

On to `CCc1nc(N)nc(N)c1C#CC(C)c1cc(-c2cc[n+]([O-])cc2)ccc1OC` (configuration not stated), for which, in [21], the Drug metabolism result is reported as “metabolite_detected”. Further, the half-inhibitory concentration (IC50) in data set [2] worked out at 45 nM.

Regarding `COc1cc(C(C)C#Cc2c(C)nc(N)nc2N)cc(N2CCNCC2)c1` (configuration not stated), the concentration for half-maximal inhibition (IC50) in [2] was found to be 130 nM. Moreover, in data set [22], the MIC was found to be 91.5 µg/mL (≈ 250 µM). Also, the solubility kinetic in [1] amounted to 60 µg/mL (≈ 164 µM).

For the compound `COc1cc(-c2cc[n+]([O-])cc2)cc(C(C)C#Cc2c(C)nc(N)nc2N)c1` (configuration not stated), in data set [15], the Drug metabolism entry is reported as “metabolite_detected”.

Turning to `COc1cc(-c2ccccc2)cc(C(C)C#Cc2c(C)nc(N)nc2N)c1` (configuration not stated), in data set [2], the IC50 is 61 nM. This compound yielded a minimal inhibitory concentration (MIC) in [22] of 0.72 µg/mL (≈ 2.01 µM). The solubility kinetic in [1] was 20 µg/mL (≈ 55.8 µM).

As for `COc1cc(-c2cc(C)cc(C)c2)cc(C(C)C#Cc2c(C)nc(N)nc2N)c1` (configuration not stated), the concentration for half-maximal inhibition (IC50) in [23] was found to be 0.5 nM.

A word on the IC50: it is the midpoint of a concentration-inhibition curve. As a reminder, the half-life is how long it takes for the measured level to halve. A low value points to fast loss. As usually defined, the MIC is the lowest concentration that inhibits growth of the organism. Low readings indicate greater potency, high ones weaker potency.
